Experimental data: ChEMBL document CHEMBL5712917, “G9a regulates tumorigenicity and stemness through genome-wide DNA methylation reprogramming in non-small cell lung cancer” (Clin Epigenetics, 2020)
Calls of active or inactive are those of the source.

Key:
[1] = system: LCSC-4; experiment: Antitumor activity against human LCSC-4 cells assessed as increase in CDYL2 expression by Western blot analysis; type: functional, cell-based
Procedure, shortened: (§1)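 Western blot on TICs exposed to G9A inhibitor. Cells lysed in 2X SDS buffer; 10 μl lysate or 20 μg protein run on 4–12% SDS-PAGE, transferred to PVDF, blocked in 5% non-fat milk/TBST, then probed with primary and secondary antibodies against each target protein.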

[2] = system: LCSC-4; experiment: Antitumor activity against human LCSC-4 cells assessed as increase in DPP4 expression by Western blot analysis; type: functional, cell-based; procedure, shortened: as §1
[3] = system: LCSC-1; experiment: Antitumor activity against human LCSC-1 cells assessed as decrease in tumor sphere formation at 10 uM for 72 hrs; type: functional, cell-based
Procedure, shortened: (§2)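 Single cells from accutase-dissociated tumorspheres, 50,000–100,000 per well, grown in serum-free sphere medium (B-27, EGF, FGF, heparin). Exposed to 10 μM inhibitor at 37 °C for 72 h, then imaged. Sphere-forming capacity was scored by sphere size, and treated cells were compared with control by t test.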

[4] = system: LCSC-2; experiment: Antitumor activity against human LCSC-2 cells assessed as decrease in tumor sphere formation at 10 uM for 72 hrs; type: functional, cell-based; procedure, shortened: as §2
[5] = system: LCSC-4; experiment: Antitumor activity against human LCSC-4 cells assessed as decrease in tumor sphere formation at 10 uM for 72 hrs; type: functional, cell-based; procedure, shortened: as §2
[6] = system: LCSC-1; experiment: Antitumor activity against human LCSC-1 cells assessed as decrease in cell proliferation at 10 uM for 72 hrs by CCK-8 assay; type: functional, cell-based
Procedure, shortened: (§3)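 TIC spheres dissociated to single cells with accutase and grown in serum-free DMEM/F12 with B-27, 25 ng/ml EGF, 25 ng/ml FGF and heparin. Cells were treated with 10 μM inhibitor at 37 °C for 72 h in 96-well format. CCK-8 solution was then added for 1–4 h and absorbance read at 450 nm. Groups compared against control by t test.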

[7] = system: LCSC-2; experiment: Antitumor activity against human LCSC-2 cells assessed as decrease in cell proliferation at 10 uM for 72 hrs by CCK-8 assay; type: functional, cell-based; procedure, shortened: as §3
[8] = system: LCSC-4; experiment: Antitumor activity against human LCSC-4 cell assessed as decrease in cell proliferation at 10 uM for 72 hrs by CCK-8 assay; type: functional, cell-based; procedure, shortened: as §3
[9] = system: LCSC-2; experiment: Antitumor activity against human LCSC-2 cells assessed as increase in CDYL2 expression by Western blot analysis; type: functional, cell-based; procedure, shortened: as §1
[10] = system: LCSC-2; experiment: Antitumor activity against human LCSC-2 cells assessed as increase in DPP4 expression by Western blot analysis; type: functional, cell-based; procedure, shortened: as §1
[11] = system: LCSC-2; experiment: Antitumor activity against human LCSC-2 cells assessed as increase in SP5 expression by Western blot analysis; type: functional, cell-based; procedure, shortened: as §1
[12] = system: LCSC-2; experiment: Antitumor activity against human LCSC-2 cells assessed as increase in STAMBPL1 expression by Western blot analysis; type: functional, cell-based; procedure, shortened: as §1
[13] = system: LCSC-2; experiment: Antitumor activity against human LCSC-2 cells assessed as increase in FOXP1 expression by Western blot analysis; type: functional, cell-based; procedure, shortened: as §1
[14] = system: LCSC-2; experiment: Antitumor activity against human LCSC-2 cells assessed as increase in ROBO1 expression by Western blot analysis; type: functional, cell-based; procedure, shortened: as §1
[15] = system: LCSC-4; experiment: Antitumor activity against human LCSC-4 cells xenografted in NOD-SCID mouse assessed as suppression of tumor volume at 10 mg/kg, ip administered for 8 weeks; type: functional, organism-based
Procedure, shortened: (§4)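 NOD-SCID mice given 100,000 single cells from dissociated wild-type TIC spheres subcutaneously. Established tumors split into vehicle or 10 mg/kg inhibitor groups, dosed intraperitoneally for 8 weeks. Tumor size measured weekly and tumor weight taken at euthanasia. Tumors fixed in 10% formaldehyde and stained by IHC (×20) for G9A, H3K9Me2, FOXP1 and SP5; t test.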

[16] = system: LCSC-4; experiment: Antitumor activity against human LCSC-4 cells xenografted in NOD-SCID mouse assessed as decrease in G9a expression at 10 mg/kg, ip administered for 8 weeks by immunohistochemical staining assay; type: functional, organism-based; procedure, shortened: as §4
[17] = system: LCSC-4; experiment: Antitumor activity against human LCSC-4 cells xenografted in NOD-SCID mouse assessed as decrease in H3K9Me2 expression at 10 mg/kg, ip administered for 8 weeks by immunohistochemical staining assay; type: functional, organism-based; procedure, shortened: as §4
[18] = system: LCSC-4; experiment: Antitumor activity against human LCSC-4 cells xenografted in NOD-SCID mouse assessed as increase in FOXP1 expression at 10 mg/kg, ip administered for 8 weeks by immunohistochemical staining assay; type: functional, organism-based; procedure, shortened: as §4
[19] = system: LCSC-4; experiment: Antitumor activity against human LCSC-4 cells xenografted in NOD-SCID mouse assessed as increase in SP5 expression at 10 mg/kg, ip administered for 8 weeks by immunohistochemical staining assay; type: functional, organism-based; procedure, shortened: as §4
[20] = system: LCSC-4; experiment: Antitumor activity against human LCSC-4 cells assessed as increase in SP5 expression by Western blot analysis; type: functional, cell-based; procedure, shortened: as §1
[21] = system: LCSC-4; experiment: Antitumor activity against human LCSC-4 cells assessed as increase in STAMBPL1 expression by Western blot analysis; type: functional, cell-based; procedure, shortened: as §1
[22] = system: LCSC-4; experiment: Antitumor activity against human LCSC-4 cells assessed as increase in FOXP1 expression by Western blot analysis; type: functional, cell-based; procedure, shortened: as §1
[23] = system: LCSC-4; experiment: Antitumor activity against human LCSC-4 cells assessed as increase in ROBO1 expression by Western blot analysis; type: functional, cell-based; procedure, shortened: as §1
[24] = system: LCSC-2 (human); experiment: Antitumor activity against human LCSC-2 cells xenografted in NOD-SCID mouse assessed as suppression of tumor volume at 10 mg/kg, ip administered for 8 weeks
[25] = system: LCSC-2 (human); experiment: Antitumor activity against human LCSC-2 cells xenografted in NOD-SCID mouse assessed as decrease in G9a expression at 10 mg/kg, ip administered for 8 weeks by immunohistochemical staining assay
[26] = system: LCSC-2 (human); experiment: Antitumor activity against human LCSC-2 cells xenografted in NOD-SCID mouse assessed as increase in SP5 expression at 10 mg/kg, ip administered for 8 weeks by immunohistochemical staining assay
[27] = system: LCSC-2 (human); experiment: Antitumor activity against human LCSC-2 cells xenografted in NOD-SCID mouse assessed as increase in FOXP1 expression at 10 mg/kg, ip administered for 8 weeks by immunohistochemical staining assay
[28] = system: LCSC-2 (human); experiment: Antitumor activity against human LCSC-2 cells xenografted in NOD-SCID mouse assessed as decrease in H3K9Me2 expression at 10 mg/kg, ip administered for 8 weeks by immunohistochemical staining assay

Measured: Activity

COc1cc2c(NC3CCN(C(C)C)CC3)nc(N3CCC(F)(F)CC3)nc2cc1OCCCN1CCCC1
active: all assays above
